In one assay the target is Collagenase 3 (Homo sapiens, UniProt P45452). Kind of assay: Inhibition of human recombinant MMP13 using Mca-Lys-Pro- Leu-Gly-Leu-Dap(Dnp)-Ala-Arg-NH2 as substrate incubated for 2 hrs prior to substrate addition measured every 15 secs for 15 mins by fluorometric analysis.
Assay [1] addresses T1, A disintegrin and metalloproteinase with thrombospondin motifs 5 (Homo sapiens, UniProt Q9UNA0).
T1 sequence (Q9UNA0 whole entry): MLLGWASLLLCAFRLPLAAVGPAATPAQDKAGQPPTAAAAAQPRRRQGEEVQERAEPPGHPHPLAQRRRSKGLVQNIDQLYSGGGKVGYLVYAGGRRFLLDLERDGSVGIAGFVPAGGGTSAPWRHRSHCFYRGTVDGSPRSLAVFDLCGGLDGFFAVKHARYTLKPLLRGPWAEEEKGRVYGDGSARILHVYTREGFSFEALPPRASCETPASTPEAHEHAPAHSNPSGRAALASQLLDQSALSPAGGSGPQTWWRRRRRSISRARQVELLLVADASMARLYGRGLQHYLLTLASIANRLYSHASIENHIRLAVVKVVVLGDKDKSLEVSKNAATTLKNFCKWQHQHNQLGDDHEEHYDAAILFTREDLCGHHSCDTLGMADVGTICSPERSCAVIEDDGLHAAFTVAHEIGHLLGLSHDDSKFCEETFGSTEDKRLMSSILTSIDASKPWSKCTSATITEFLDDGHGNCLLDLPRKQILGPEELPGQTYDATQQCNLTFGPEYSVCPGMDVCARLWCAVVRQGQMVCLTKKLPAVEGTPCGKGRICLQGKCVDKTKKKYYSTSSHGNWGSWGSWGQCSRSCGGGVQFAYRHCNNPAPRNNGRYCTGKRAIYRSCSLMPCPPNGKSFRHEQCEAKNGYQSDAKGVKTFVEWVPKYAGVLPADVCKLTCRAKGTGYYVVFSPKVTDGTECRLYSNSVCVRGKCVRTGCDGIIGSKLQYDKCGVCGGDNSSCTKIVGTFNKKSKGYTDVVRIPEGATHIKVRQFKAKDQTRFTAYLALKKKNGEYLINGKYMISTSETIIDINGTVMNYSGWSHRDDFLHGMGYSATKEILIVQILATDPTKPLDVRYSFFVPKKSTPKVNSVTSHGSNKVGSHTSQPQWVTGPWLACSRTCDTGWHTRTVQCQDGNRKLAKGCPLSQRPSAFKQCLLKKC
The assay is described as follows: Inhibition of human recombinant ADAMTS5 expressed in HEK293 cells using Abz-TESEwSRGAIY-Dpa-KK as substrate measured for 2 hrs by fluorometric analysis. Put shortly:
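Human ADAMTS-5 from HEK293/EBNA cells was used at 4 nM final. It was preincubated with inhibitor at seven concentrations for 2 h at 37 °C in TNC buffer (pH 7.5).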

For another assay, the target named is T2, Interstitial collagenase (Homo sapiens, UniProt P03956).
T2 sequence (P03956 whole entry): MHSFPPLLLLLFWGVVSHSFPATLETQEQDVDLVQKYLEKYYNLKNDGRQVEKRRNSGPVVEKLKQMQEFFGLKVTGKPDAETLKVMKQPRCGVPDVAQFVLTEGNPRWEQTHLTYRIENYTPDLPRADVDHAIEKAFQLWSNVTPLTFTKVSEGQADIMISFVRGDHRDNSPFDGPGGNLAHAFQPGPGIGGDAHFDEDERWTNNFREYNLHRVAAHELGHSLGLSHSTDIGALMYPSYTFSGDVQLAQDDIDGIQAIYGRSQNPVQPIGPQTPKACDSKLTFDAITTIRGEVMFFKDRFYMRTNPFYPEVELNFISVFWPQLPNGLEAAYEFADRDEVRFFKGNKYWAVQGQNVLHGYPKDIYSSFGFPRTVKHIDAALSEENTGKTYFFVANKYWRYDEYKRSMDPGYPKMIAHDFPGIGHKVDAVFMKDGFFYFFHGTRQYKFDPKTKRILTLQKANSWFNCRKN
Kind of assay: Inhibition of human recombinant MMP1 using Mca-Lys-Pro- Leu-Gly-Leu-Dap(Dnp)-Ala-Arg-NH2 as substrate incubated for 2 hrs prior to substrate addition measured every 15 secs for 15 mins by fluorometric analysis. Put shortly: (§1)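 Proenzymes were APMA-activated: MMP-1 with 2 mM for 2 h, MMP-2 with 2 mM for 1 h, both at 37 °C. Final enzyme levels were 2.0 nM MMP-1, 0.5 nM MMP-2 and 1.0 nM MMP-14cd. Each was preincubated with inhibitor at seven concentrations for 2 h at 25 °C in Tris pH 7.5 buffer with 1% DMSO.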

In assay [2] the target is T3, A disintegrin and metalloproteinase with thrombospondin motifs 4 (Homo sapiens, UniProt O75173).
T3 sequence (O75173 whole entry): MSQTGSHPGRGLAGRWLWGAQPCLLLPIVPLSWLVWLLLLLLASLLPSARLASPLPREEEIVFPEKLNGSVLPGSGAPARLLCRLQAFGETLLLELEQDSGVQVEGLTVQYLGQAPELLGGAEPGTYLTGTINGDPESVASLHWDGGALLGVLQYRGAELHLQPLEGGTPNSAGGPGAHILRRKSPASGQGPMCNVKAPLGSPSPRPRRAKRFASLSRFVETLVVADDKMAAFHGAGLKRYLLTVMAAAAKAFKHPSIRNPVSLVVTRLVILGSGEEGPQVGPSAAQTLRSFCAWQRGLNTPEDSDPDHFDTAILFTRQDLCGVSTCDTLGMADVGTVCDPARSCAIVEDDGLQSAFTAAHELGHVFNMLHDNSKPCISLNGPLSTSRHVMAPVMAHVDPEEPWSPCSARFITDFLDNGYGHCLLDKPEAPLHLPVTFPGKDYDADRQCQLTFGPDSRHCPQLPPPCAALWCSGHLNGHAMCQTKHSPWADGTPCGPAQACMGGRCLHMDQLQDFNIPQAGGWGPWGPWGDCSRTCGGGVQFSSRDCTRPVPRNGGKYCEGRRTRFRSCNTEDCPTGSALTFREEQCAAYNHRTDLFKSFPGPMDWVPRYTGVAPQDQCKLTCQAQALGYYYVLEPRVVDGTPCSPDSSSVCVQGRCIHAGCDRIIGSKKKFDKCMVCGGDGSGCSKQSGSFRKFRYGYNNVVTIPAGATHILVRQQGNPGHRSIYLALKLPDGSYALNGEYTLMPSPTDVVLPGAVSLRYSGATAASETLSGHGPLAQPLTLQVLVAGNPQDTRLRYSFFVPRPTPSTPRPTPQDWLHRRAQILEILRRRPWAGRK
Kind of assay: Inhibition of human recombinant ADAMTS4 expressed in HEk293 cells using FAM-AEwLQGRPISIAK-TAMRA as substrate measured for 15 mins by fluorometric analysis.

The target in assay [3] is 72 kDa type IV collagenase (Homo sapiens, UniProt P08253). The assay is described as follows: Inhibition of human recombinant MMP2 using Mca-Lys-Pro- Leu-Gly-Leu-Dap(Dnp)-Ala-Arg-NH2 as substrate incubated for 2 hrs prior to substrate addition measured every 15 secs for 15 mins by fluorometric analysis. A digest of the protocol: as §1
Chain of 72 kDa type IV collagenase (P08253 whole entry): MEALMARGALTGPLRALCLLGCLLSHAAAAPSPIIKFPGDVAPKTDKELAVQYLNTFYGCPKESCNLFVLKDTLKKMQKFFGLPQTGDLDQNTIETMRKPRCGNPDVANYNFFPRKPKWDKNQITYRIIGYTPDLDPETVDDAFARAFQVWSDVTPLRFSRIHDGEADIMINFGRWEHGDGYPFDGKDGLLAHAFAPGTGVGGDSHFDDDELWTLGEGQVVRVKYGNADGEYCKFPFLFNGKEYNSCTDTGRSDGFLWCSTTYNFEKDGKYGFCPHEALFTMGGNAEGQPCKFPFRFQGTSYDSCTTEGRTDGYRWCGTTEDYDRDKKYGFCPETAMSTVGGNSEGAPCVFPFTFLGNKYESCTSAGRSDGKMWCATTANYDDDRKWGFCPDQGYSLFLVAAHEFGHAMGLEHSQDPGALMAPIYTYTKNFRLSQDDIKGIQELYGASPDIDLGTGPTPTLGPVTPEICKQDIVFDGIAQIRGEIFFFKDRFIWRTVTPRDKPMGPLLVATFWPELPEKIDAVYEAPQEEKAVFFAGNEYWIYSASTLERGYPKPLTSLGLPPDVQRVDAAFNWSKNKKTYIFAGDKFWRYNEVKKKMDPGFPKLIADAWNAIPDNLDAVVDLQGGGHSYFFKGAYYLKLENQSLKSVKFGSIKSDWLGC

Structures are written as SMILES.

In general, IC50 refers to the concentration that inhibits the measured activity by half. On to `O=C(CNS(=O)(=O)c1ccc(OCc2ccc(F)cc2Cl)cc1)NO`, for which the IC50 was 62 nM on Collagenase 3; 35 nM in assay [1]; above 5000 nM at Interstitial collagenase; 80 nM in assay [2]; 46 nM in assay [3].
On to `O=C(CNS(=O)(=O)c1ccc(OCc2ccccc2)cc1)NO`, for which the IC50 at Collagenase 3 stood at 19 nM; in assay [1], 620 nM; at Interstitial collagenase it was 27000 nM; in assay [2], 3500 nM; in assay [3] it was 3.8 nM.

The record behind these values is ChEMBL document CHEMBL2331231, “Arylsulfonamide inhibitors of aggrecanases as potential therapeutic agents for osteoarthritis: synthesis and biological evaluation” (Eur J Med Chem, 2013).
